Structures are written as SMILES. Converted amounts (≈) assume the structure as drawn.

As usually defined, the MIC is the lowest concentration found to suppress growth. Higher therefore signals a less susceptible organism. As a reminder, the clearance is the rate of elimination divided by the concentration. The term bioavailability denotes dose-corrected exposure relative to a reference, in per cent. Read a low bioavailability as poor availability. One may read the half-life as the time in which the quantity being followed falls by half. High values mean slow loss, low ones fast loss. One may read the solubility as how much of the substance goes into solution per volume. Usually Cmax stands for the peak of the concentration-time curve. The term AUC(0-t) denotes exposure summed from dosing to a finite time, without extrapolation to infinity. What is called Tmax is the time at which the peak concentration occurs.

The subject of data set [1] is Cryptococcus neoformans. Put plainly: Antifungal activity against Cryptococcus neoformans JLC 50123 by broth microdilution method. Format: functional. The method in brief:
(§1)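 MICs were determined by broth microdilution following NCCLS guidelines (M38-P for filamentous fungi). The panel covered four yeast species and two Aspergillus species, with two strains per species. Itraconazole served as positive control.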
For orientation: In broth dilution the organism is exposed to a series of concentrations in liquid medium.

Data set [2] is described as follows: Clearance in rat at 10 mg/kg, iv administered as single dose. It counts as ADME, organism-based. On the set-up: dose 10 mg/kg, route intravenous. Particulars: in vivo. In a few lines: (§2)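 Rats received a single dose of compound, either oral (10 mg/kg) or intravenous (10, 5 or 2.5 mg/kg). Plasma levels were followed, and the reported parameters were Cmax, Tmax, AUC0–t, half-life, clearance and bioavailability (F).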

In data set [3] the test system is Aspergillus flavus. Put plainly: Antifungal activity against Aspergillus flavus JLC 30784 by broth microdilution method. Format: functional. In a few lines:
as §1

A short description of data set [4]: Oral bioavailability in rat at 10 mg/kg, administered as single dose. Format: ADME, organism-based. The conditions noted are these: in vivo. The method in brief: as §2
Data set [5] is described as follows: Half life in rat at 10 mg/kg, iv administered as single dose. The conditions noted are these: in vivo. Format: ADME, organism-based. On the set-up: dose 10 mg/kg, route intravenous. In a few lines: as §2
The nature of data set [6]: Solubility of the compound in water at pH 7.4. Particulars: buffer, BLD = below limit of detection. It counts as physicochemical.
The test system of data set [7] is Aspergillus fumigatus. Put plainly: Antifungal activity against Aspergillus fumigatus JLC 30506 by broth microdilution method. It counts as functional. In a few lines:
as §1

In data set [8] the test system is Candida albicans. The data set is described as follows: Antifungal activity against Candida albicans JLC 30364 by broth microdilution method. Format: functional. The method in brief:
as §1

Data set [9] is described as follows: Half life in rat at 10 mg/kg, po administered as single dose. Format: ADME, organism-based. On the set-up: dose 10 mg/kg, route oral. Particulars: in vivo. In a few lines:
as §2

Data set [10] has as its system Candida parapsilosis. Put plainly: Antifungal activity against Candida parapsilosis JLC 30365 by broth microdilution method. It counts as functional. Particulars: Lodderomyces parapsilosis. The method in brief:
as §1

A short description of data set [11]: Solubility of the compound in water at pH 1.2. It counts as physicochemical. The conditions noted are these: water, read-out: solubility.
Data set [12] has as its system Pichia kudriavzevii. The data set is described as follows: Antifungal activity against Candida krusei JLC 30366 by broth microdilution method. Format: functional. In a few lines: as §1
Data set [13] in a line: Cmax in rat at 10 mg/kg, po administered as single dose. Format: ADME, organism-based. On the set-up: dose 10 mg/kg, route oral. The conditions noted are these: in vivo. In a few lines:
as §2

For data set [14], the system named is Cryptococcus neoformans. Put plainly: Antifungal activity against Cryptococcus neoformans JLC 50122 by broth microdilution method. It counts as functional. The method in brief: as §1
Data set [15] can be described thus: AUC (0 to t) in rat at 10 mg/kg, po administered as single dose. Format: ADME, organism-based. On the set-up: dose 10 mg/kg, route oral. The conditions noted are these: plasma. In a few lines:
as §2

Data set [16] relates to Candida albicans. The data set is described as follows: Antifungal activity against Candida albicans JLC 31374 by broth microdilution method. It counts as functional. The method in brief: as §1
For data set [17], the system named is Candida parapsilosis. Put plainly: Antifungal activity against Candida parapsilosis JLC 30275 by broth microdilution method. It counts as functional. Particulars: Lodderomyces parapsilosis. The method in brief:
as §1

A short description of data set [18]: AUC (0 to t) in rat at 10 mg/kg, iv administered as single dose. Further details: dose 10 mg/kg, route intravenous. Format: ADME, organism-based. Particulars: plasma. The method in brief: as §2
Data set [19] can be described thus: Tmax in rat at 10 mg/kg, po administered as single dose. Format: ADME, organism-based. Further details: dose 10 mg/kg, route oral. Particulars: in vivo. The method in brief: as §2
The test system of data set [20] is Pichia kudriavzevii. Put plainly: Antifungal activity against Candida krusei JLC 30386 by broth microdilution method. Format: functional. In a few lines: as §1
Data set [21] concerns Aspergillus fumigatus. The data set is described as follows: Antifungal activity against Aspergillus fumigatus JLC 30883 by broth microdilution method. It counts as functional. The method in brief:
as §1

Data set [22] deals with Aspergillus flavus. Put plainly: Antifungal activity against Aspergillus flavus JLC 40437 by broth microdilution method. Format: functional. In a few lines:
as §1

The nature of data set [23]: AUC (0 to t) in rat at 5 mg/kg, iv administered as single dose. On the set-up: dose 5 mg/kg, route intravenous. Particulars: plasma. Format: ADME, organism-based. In a few lines: as §2
Data set [24] is described as follows: Half life in rat at 5 mg/kg, iv administered as single dose. Format: ADME, organism-based. Further details: dose 5 mg/kg, route intravenous. The conditions noted are these: in vivo. In a few lines:
as §2

A short description of data set [25]: Clearance in rat at 5 mg/kg, iv administered as single dose. Format: ADME, organism-based. Further details: dose 5 mg/kg, route intravenous. The conditions noted are these: in vivo. The method in brief:
as §2

`CC(C)n1ncn(-c2ccc(N3CCN(c4ccc(OC[C@H]5CO[C@](Cn6cncn6)(c6ccc(F)cc6F)O5)cc4)CC3)nc2)c1=O`: the MIC in the data set with Cryptococcus neoformans [1] is 0.25 µg/mL (≈ 0.379 µM); in the data set with Aspergillus flavus [3], 0.125 µg/mL (≈ 0.189 µM); in the data set on Aspergillus fumigatus [7] it was 0.25 µg/mL (≈ 0.379 µM); against Candida albicans [8], 0.0075 µg/mL (≈ 0.0114 µM); with Candida parapsilosis [10], 0.125 µg/mL (≈ 0.189 µM); in the data set with Pichia kudriavzevii [12], 0.0625 µg/mL (≈ 0.0947 µM). Moreover, the minimum inhibitory concentration (MIC) in the data set on Cryptococcus neoformans [14] was 0.25 µg/mL (≈ 0.379 µM); with Candida albicans [16] it was 0.0075 µg/mL (≈ 0.0114 µM); in the data set on Candida parapsilosis [17] it was 0.125 µg/mL (≈ 0.189 µM); in the data set with Pichia kudriavzevii [20], 0.0625 µg/mL (≈ 0.0947 µM); with Aspergillus fumigatus [21], 0.25 µg/mL (≈ 0.379 µM); in the data set with Aspergillus flavus [22] it was 0.125 µg/mL (≈ 0.189 µM). The clearance in [2] was 21.2 mL/min/kg. Also, the bioavailability in data set [4] came out at 35%. Moreover, the figures for the half-life in data set [5] and in data set [9] were 4.18 h and 1.26 h, respectively. The solubility entry is “BLD” in data set [6] and 1680 µg/mL (≈ 2550 µM) in data set [11]. For the same molecule, the peak level in data set [13] (Cmax) was 712 ng/mL. Further, the area under the curve AUC(0-t) in data set [15] is 2710 ng·h/mL; in [18] it was 7730 ng·h/mL. In [19], the Tmax is 1.88 h.
In the case of `CC(C)Cn1ncn(-c2ccc(N3CCN(c4ccc(OC[C@H]5CO[C@](Cn6cncn6)(c6ccc(F)cc6F)O5)cc4)CC3)nc2)c1=O`, the MIC against Cryptococcus neoformans [1] was found to be 0.5 µg/mL (≈ 0.742 µM); in the data set with Aspergillus flavus [3], 0.0625 µg/mL (≈ 0.0928 µM); against Aspergillus fumigatus [7], 0.25 µg/mL (≈ 0.371 µM); against Candida albicans [8], 0.03 µg/mL (≈ 0.0445 µM); with Candida parapsilosis [10] it was 0.125 µg/mL (≈ 0.186 µM); in the data set with Pichia kudriavzevii [12], 0.0625 µg/mL (≈ 0.0928 µM). Also, the MIC is 0.5 µg/mL (≈ 0.742 µM) with Cryptococcus neoformans [14]; 0.03 µg/mL (≈ 0.0445 µM) against Candida albicans [16]; 0.125 µg/mL (≈ 0.186 µM) with Candida parapsilosis [17]; 0.0625 µg/mL (≈ 0.0928 µM) against Pichia kudriavzevii [20]; 0.25 µg/mL (≈ 0.371 µM) against Aspergillus fumigatus [21]; 0.0625 µg/mL (≈ 0.0928 µM) with Aspergillus flavus [22]. Besides, the AUC(0-t) in data set [23] was found to be 3710 ng·h/mL; in data set [15] it was 1610 ng·h/mL. In addition, the half-life in [24] is 1.43 h; in [9], 2.18 h. Also, the bioavailability in [4] is 21.7%. Further, the clearance in data set [25] is 23.5 mL/min/kg. In data set [11], the solubility was 2330 µg/mL (≈ 3460 µM). Further, the Cmax in data set [13] is 392 ng/mL. In addition, in data set [19], the Tmax was found to be 2 h.
As for `CC(C)n1ncn(-c2ccc(N3CCN(c4ccc(OC[C@H]5CO[C@](Cn6cncn6)(c6ccc(F)cc6F)O5)cc4)CC3)cn2)c1=O`, the minimal inhibitory concentration (MIC) against Cryptococcus neoformans [1] came to 0.25 µg/mL (≈ 0.379 µM); against Aspergillus flavus [3], 0.125 µg/mL (≈ 0.189 µM); against Aspergillus fumigatus [7], 0.125 µg/mL (≈ 0.189 µM); against Candida albicans [8] it was 0.0075 µg/mL (≈ 0.0114 µM); in the data set on Candida parapsilosis [10] it was 0.25 µg/mL (≈ 0.379 µM); against Pichia kudriavzevii [12], 0.0625 µg/mL (≈ 0.0947 µM). Besides, the MIC in the data set with Cryptococcus neoformans [14] is 0.25 µg/mL (≈ 0.379 µM); in the data set on Candida albicans [16] it was 0.0075 µg/mL (≈ 0.0114 µM); with Candida parapsilosis [17], 0.25 µg/mL (≈ 0.379 µM); in the data set with Pichia kudriavzevii [20] it was 0.0625 µg/mL (≈ 0.0947 µM); with Aspergillus fumigatus [21], 0.125 µg/mL (≈ 0.189 µM); in the data set on Aspergillus flavus [22], 0.125 µg/mL (≈ 0.189 µM). For the same molecule, the half-life in data set [9] is 3.45 h. For the same molecule, the solubility in [11] came out at 320 µg/mL (≈ 485 µM). Besides, the Cmax in data set [13] turned out to be 159 ng/mL. In data set [15], this molecule returned an AUC(0-t) of 1220 ng·h/mL. Moreover, the Tmax in [19] was 3 h.

For the origin of these results see ChEMBL document CHEMBL1806410, “Design and synthesis of pyridine-substituted itraconazole analogues with improved antifungal activities, water solubility and bioavailability” (Bioorg Med Chem Lett, 2011).
